{"data": "Results from different studies", "note": "Each line is one published result; the experiments were not run side by side. pEC50: −log10 of the molar value."}
{"SMILES": "CCCCCCC/C=C/C(=O)N1C(=O)/C(=C(\\O)c2ccc(O)cc2)C(=O)C1CC(C)C (centres unmarked)", "organism": "Proteus mirabilis", "test": "microbial growth", "test system": "ATCC25933", "quantity": "MIC", "value": "> 200 µg/mL"}
{"SMILES": "CC(=O)OC[C@@]1(C)[C@H]2CC[C@@H]3CN(Cc4cccc5ccccc45)[C@@H](C4=CCOC4=O)C[C@H]3[C@]2(C)CC[C@H]1OC(C)=O", "organism": "unidentified human coronavirus", "test": "cytopathic effect", "test system": "MRC5", "setting": "25 µM, 72 h", "quantity": "inhibition", "value": "106%"}
{"SMILES": "COC(=O)N[C@H](C(=O)N1CCC[C@H]1c1nc(-c2ccc(-c3ccc(-c4c[nH]c([C@@H]5CCCN5C(=O)[C@@H](NC(=O)OC)C(C)C)n4)cc3)cc2)c[nH]1)C(C)C", "organism": "Hepatitis C virus", "test": "viral replication, inhibitor, luciferase", "test system": "GETYPE4A", "setting": "replicon", "quantity": "pEC50", "value": 10.68}
{"SMILES": "CC1(C)OC[C@@]2(C)[C@H]3CC[C@@H]4CN(Cc5cccs5)[C@@H](C5=CCOC5=O)C[C@H]4[C@]3(C)CC[C@H]2O1", "organism": "unidentified human coronavirus", "test": "cytopathic effect", "test system": "MRC5", "setting": "25 µM, 72 h", "quantity": "inhibition", "value": "38.4%"}
{"SMILES": "CCOC(=O)N[C@@H](C(=O)N1CCC[C@H]1C(=O)Nc1ccc(C#CC#Cc2ccc(NC(=O)[C@@H]3CCCN3C(=O)[C@H](NC(=O)OCC)C(C)C)cc2)cc1)C(C)C", "organism": "Hepatitis C virus", "test": "viral replication, inhibitor, luciferase", "test system": "Huh-5-2, GETYPE1B", "setting": "72 h, replicon", "quantity": "pEC50", "value": 6.57}
{"SMILES": "Nc1nc(NS(=O)(=O)c2ccccc2)nc(-c2ccc(F)cc2)c1-c1nc2ccccc2s1", "organism": "Enterovirus B", "test": "plaque formation", "test system": "BGM, B4", "quantity": "IC50", "value": "93 µg/mL"}
{"SMILES": "Cc1ccc(-c2nn(-c3ccccc3)cc2C=C(C#N)C2=NC(=O)CS2)cc1", "organism": "Acinetobacter baumannii", "test": "microbial growth, well diffusion", "setting": "100000 µg/mL", "quantity": "inhibition zone", "value": "20 mm"}
{"SMILES": "CCCCOC(=O)N[C@H](C(=O)N1CCC[C@H]1C(=O)Nc1cccc(C#CC#Cc2cccc(NC(=O)[C@@H]3CCCN3C(=O)[C@@H](NC(=O)OCCCC)C(C)C)c2)c1)C(C)C", "organism": "Hepatitis C virus", "test": "viral replication, inhibitor, luciferase", "test system": "Huh-5-2, GETYPE1B", "setting": "72 h, replicon", "quantity": "pEC50", "value": "< 5.00"}
{"SMILES": "Nc1nc2c(ncn2[C@@H]2O[C@H](CO)[C@@H](F)[C@@H]2F)c(=O)[nH]1", "organism": "Hepatitis C virus", "test": "viral replication, inhibitor", "test system": "Huh-7", "setting": "replicon", "quantity": "pEC50", "value": "< 5.00"}
{"SMILES": "Cc1ccc(-c2nn(-c3ccccc3)cc2C=c2sc(=CC#N)[nH]c2=O)cc1", "organism": "Acinetobacter baumannii", "test": "microbial growth, well diffusion", "setting": "100000 µg/mL", "quantity": "inhibition zone", "value": "14 mm"}
{"SMILES": "Nc1nc(N)c2ncn([C@@H]3O[C@H](CO)[C@@H](F)[C@@H]3F)c2n1", "organism": "Hepatitis C virus", "test": "viral replication, inhibitor", "test system": "Huh-7", "setting": "replicon", "quantity": "EC90", "value": "> 10000 nM"}
{"SMILES": "COC(=O)N[C@H](C(=O)N1CCC[C@H]1c1ncc(-c2ccc(-c3ccc(-c4cnc([C@@H]5CCCN5C(=O)[C@@H](NC(=O)OC)C(C)C)[nH]4)cc3)cc2)[nH]1)C(C)C", "organism": "Hepatitis C virus", "test": "viral replication, inhibitor", "test system": "Huh-7, GETYPE2A", "setting": "replicon", "quantity": "pEC50", "value": 10.70}
{"SMILES": "C[C@]1(CO)[C@H]2CC[C@@H]3CN(Cc4cccs4)[C@@H](C4=CCOC4=O)C[C@H]3[C@]2(C)CC[C@H]1O", "organism": "unidentified human coronavirus", "test": "cytopathic effect", "test system": "MRC5", "setting": "25 µM, 72 h", "quantity": "inhibition", "value": "15.7%"}
{"SMILES": "Nc1nc(Cl)c2ncn([C@@H]3O[C@H](CO)[C@@H](F)[C@@H]3F)c2n1", "organism": "Hepatitis C virus", "test": "viral replication, inhibitor", "test system": "Huh-7", "setting": "replicon", "quantity": "pEC50", "value": "< 5.00"}
{"SMILES": "CCCCCCC/C=C/C(=O)N1C(=O)/C(=C(/C)O)C(=O)C1CO (centres unmarked)", "organism": "Proteus mirabilis", "test": "microbial growth", "test system": "ATCC25933", "quantity": "MIC", "value": "> 200 µg/mL"}
{"SMILES": "CCOC(=O)N[C@H](CC(C)C)C(=O)N1CCC[C@@H]1C(=O)Nc1cccc(C#CC#Cc2cccc(NC(=O)[C@H]3CCCN3C(=O)[C@@H](CC(C)C)NC(=O)OCC)c2)c1", "organism": "Hepatitis C virus", "test": "viral replication, inhibitor, luciferase", "test system": "Huh-5-2, GETYPE1B", "setting": "72 h, replicon", "quantity": "pEC50", "value": 6.39}
{"SMILES": "CC(C)CN1C[C@H]2CC[C@@H]3[C@]4(C)COC(C)(C)O[C@@H]4CC[C@@]3(C)[C@@H]2C[C@@H]1C1=CCOC1=O", "organism": "unidentified human coronavirus", "test": "cytopathic effect", "test system": "MRC5", "setting": "25 µM, 72 h", "quantity": "inhibition", "value": "28.6%"}
